Results as given in ChEMBL document CHEMBL1141301, “Trypanocidal and antileishmanial dihydrochelerythrine derivatives from Garcinia lucida” (J Nat Prod, 2007).

How the values were obtained:
Leishmania donovani [1] = assay: Antileishmanial activity against Leishmania donovani promastigotes at 100 uM; format: functional
[2] = system: Trypanosoma brucei brucei; assay: Antitrypanosomal activity against Trypanosoma brucei brucei MITat 1.2 variant 221; format: functional, organism-based
Method in brief: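 Bloodstream-form parasites (MITat 1.2, variant 221) grown axenically in HMI-9 medium, run by a previously reported protocol. Pentamidine and suramin included as standards. IC50 taken as the mean of three tests done on different days.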

Leishmania donovani [3] = assay: Antileishmanial activity against Leishmania donovani promastigotes at 10 uM; format: functional
RAW = assay: Cytotoxicity against mouse RAW cells; format: cell-based
Method in brief: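 RAW 264.7 murine macrophages in DMEM with 10% heat-inactivated FBS, antibiotics, 2 mM L-glutamine at 37 °C, 5% CO2; 1 × 10^5 cells treated or untreated with compounds for 48 h; viability read with alamarBlue.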

Vero = assay: Cytotoxicity against african green monkey Vero cells; format: cell-based; conditions: Chlorocebus sabaeus
Leishmania donovani [4] = assay: Antileishmanial activity against Leishmania donovani axenic amastigotes; format: functional, organism-based
Method in brief: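 L. donovani amastigote-like parasites (WHO MHOM/SD/62/1S-CL2D), axenic; 3-day growth inhibition assay read with tetrazolium dye-based CellTiter reagent; IC50 determined.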

Leishmania donovani [5] = assay: Antileishmanial activity against Leishmania donovani promastigotes at 1 uM; format: functional
Leishmania donovani [6] = assay: Antileishmanial activity against Leishmania donovani promastigotes in RAW cells assessed as reduction in infection; format: functional; parameters: scale not given: the % may be the effect or the level left
Method in brief: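 RAW 264.7 macrophages (1 × 10^6) plated 2 h, infected 6 h with stationary-phase luciferase-transfected L. donovani promastigotes at 20:1 parasite:macrophage; free parasites washed off with PBS; compound-treated; survival by luciferase luminescence 24 h later; triplicate; % reduction in infection versus untreated wells.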

Structure (SMILES) | inhibition at 100 µM (Leishmania donovani [1]) [%] | IC50 [2] [µM] | inhibition at 10 µM (Leishmania donovani [3]) [%] | Activity (RAW) | IC50 (Vero) [µM] | IC50 (Leishmania donovani [4]) [µM] | inhibition at 1 µM (Leishmania donovani [5]) [%] | Activity (Leishmania donovani [6]) [%]
COc1ccc2c(c1OC)[C@H](CC(C)=O)N(C)c1c-2ccc2cc(O)c(O)cc12 [LUCIDAMINE A] | 100 | 14.1 | 76 | Toxic | 11.6 | 10.8 | 23 | 
COc1ccc2c(c1OC)[C@H](CC(C)=O)N(C)c1c-2ccc2cc3c(cc12)OCO3 | 100 | 3.9 | 87 |  | 15.3 | 6.6 | 23 | 57.4
Cc1ccc(C(=O)Nc2ccc(S(=O)(=O)O)c3cc(S(=O)(=O)O)cc(S(=O)(=O)O)c23)cc1NC(=O)c1cccc(NC(=O)Nc2cccc(C(=O)Nc3cc(C(=O)Nc4ccc(S(=O)(=O)O)c5cc(S(=O)(=O)O)cc(S(=O)(=O)O)c45)ccc3C)c2)c1 [SURAMIN] |  | 0.2 |  |  |  |  |  | 
c1cc2c(cc1[C@H]1OC[C@H]3[C@@H]1CO[C@@H]3c1ccc3c(c1)OCO3)OCO2 [SESAMIN] |  |  |  | Non-toxic |  |  |  | 
N=C(N)c1ccc(OCCCCCOc2ccc(C(=N)N)cc2)cc1 [PENTAMIDINE] |  | 0.0025 |  |  | 13.7 | 1.3 |  | 
COc1ccc2c(c1OC)CN(C)c1c-2ccc2cc3c(cc12)OCO3 [DIHYDROCHELERYTHRINE] | 100 | 0.8 | 89 |  | 35.4 | 2 | 36 | 70.9
C=CC(C)(C)c1c(O)c(O)c(C(C)(C)C=C)c2c3c(ccc12)-c1ccc(OC)c(OC)c1[C@H](CC(C)=O)N3C [LUCIDAMINE B] | 64 | 4.1 | 48 | Toxic | 17.5 | 6.8 | 14 | 
CC(C)CNC(=O)/C=C/c1ccc2c(c1)OCO2 [FOGARAMIDE] |  |  |  | Non-toxic |  |  |  | 
